Measurements taken from ChEMBL document CHEMBL1147533, “Highly diastereoselective inverse electron demand (IED) Diels-Alder reaction mediated by chiral salen-AlCl complex: the first, target-oriented synthesis of pyranoquinolines as potential antibacterial agents” (Bioorg Med Chem Lett, 2004).

How the values were obtained:
Assay type in all cases: functional, organism-based
Vibrio mimicus [1] = assay: In vitro antibacterial activity against Vibrio mimicus at a concentration of 2 mg/mL; - indicates No activity
Summary of the method: (§1)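 Five microlitres of compound stock (about 0.2 mg) combined with bacterial suspension in Tris-buffered saline (0.8 OD at 580 nm). Mixture incubated 14 h at 14 °C, then plated on TCBS agar (thiosulphate–citrate–bile salt–sucrose) to read bactericidal activity.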

Pseudomonas sp. [2] = assay: In vitro antibacterial activity against Pseudomonas species at a concentration of 2 mg/mL; - indicates No activity; summary of the method: as §1
Vibrio fluvialis [3] = assay: In vitro antibacterial activity against Vibrio fluvialis at a concentration of 2 mg/mL; - indicates No activity; summary of the method: as §1
Escherichia coli [4] = assay: In vitro antibacterial activity against Escherichia coli at a concentration of 2 mg/mL; - indicates No activity; summary of the method: as §1
Vibrio vulnificus [5] = assay: In vitro antibacterial activity against Vibrio vulnificus at a concentration of 2 mg/mL; - indicates No activity; summary of the method: as §1
Vibrio alginolyticus [6] = assay: In vitro antibacterial activity against Vibrio alginolyticus at a concentration of 2 mg/mL; - indicates No activity; summary of the method: as §1
Vibrio anguillarum [7] = assay: In vitro antibacterial activity against Vibrio anguillarum at a concentration of 2 mg/mL; - indicates No activity; summary of the method: as §1
Vibrio parahaemolyticus [8] = assay: In vitro antibacterial activity against Vibrio parahaemolyticus at a concentration of 2 mg/mL; - indicates No activity; summary of the method: as §1
Vibrio fluvialis [9] = assay: In vitro antibacterial activity of (50:50%) of compounds against Vibrio fluvialis at a concentration of 2 mg/mL; - indicates No activity; summary of the method: as §1
Pseudomonas sp. [10] = assay: n vitro antibacterial activity of (25:50%) of compounds against Pseudomonas species at a concentration of 2 mg/mL; + indicates No activity; summary of the method: as §1
Vibrio parahaemolyticus [11] = assay: n vitro antibacterial activity of (25:50%) of compounds against Vibrio parahaemolyticus at a concentration of 2 mg/mL; + indicates No activity; summary of the method: as §1
Vibrio mimicus [12] = assay: n vitro antibacterial activity of (25:50%) of compounds against Vibrio mimicus at a concentration of 2 mg/mL; + indicates No activity; summary of the method: as §1
Vibrio alginolyticus [13] = assay: In vitro antibacterial activity of (50:50%) of compounds against Vibrio alginolyticus at a concentration of 2 mg/mL; - indicates No activity; summary of the method: as §1
Vibrio parahaemolyticus [14] = assay: In vitro antibacterial activity of (50:50%) of compounds against Vibrio parahaemolyticus at a concentration of 2 mg/mL; - indicates No activity; summary of the method: as §1
Vibrio anguillarum [15] = assay: n vitro antibacterial activity of (25:50%) of compounds against Vibrio anguillarum at a concentration of 2 mg/mL; + indicates No activity; summary of the method: as §1
Escherichia coli [16] = assay: n vitro antibacterial activity of (25:50%) of compounds against Escherichia coli at a concentration of 2 mg/mL; + indicates No activity; summary of the method: as §1
Vibrio anguillarum [17] = assay: In vitro antibacterial activity of (50:50%) of compounds against Vibrio anguillarum at a concentration of 2 mg/mL; - indicates No activity; summary of the method: as §1
Vibrio vulnificus [18] = assay: In vitro antibacterial activity of (50:50%) of compounds against Vibrio vulnificus at a concentration of 2 mg/mL; - indicates No activity; summary of the method: as §1
Vibrio mimicus [19] = assay: In vitro antibacterial activity of (50:50%) of compounds against Vibrio mimicus at a concentration of 2 mg/mL; - indicates No activity; summary of the method: as §1
Vibrio fluvialis [20] = assay: n vitro antibacterial activity of (25:50%) of compounds against Vibrio fluvialis at a concentration of 2 mg/mL; + indicates No activity; summary of the method: as §1
Vibrio vulnificus [21] = assay: n vitro antibacterial activity of (25:50%) of compounds against Vibrio vulnificus at a concentration of 2 mg/mL; + indicates No activity; summary of the method: as §1
Vibrio alginolyticus [22] = assay: n vitro antibacterial activity of (25:50%) of compounds against Vibrio alginolyticus at a concentration of 2 mg/mL; + indicates No activity; summary of the method: as §1
Pseudomonas sp. [23] = assay: In vitro antibacterial activity of (50:50%) of compounds against Pseudomonas species at a concentration of 2 mg/mL; - indicates No activity; summary of the method: as §1
Escherichia coli [24] = assay: In vitro antibacterial activity of (50:50%) of compounds against Escherichia coli at a concentration of 2 mg/mL; - indicates No activity; summary of the method: as §1
Vibrio fluvialis [25] = assay: In vitro antibacterial activity against Vibrio fluvialis in test 2; - indicates No activity; summary of the method: as §1
Escherichia coli [26] = assay: In vitro antibacterial activity against Escherichia coli in test 1; ++ indicates mild activity; summary of the method: as §1
Vibrio fluvialis [27] = assay: In vitro antibacterial activity against Vibrio fluvialis in test 1; - indicates No activity; summary of the method: as §1
Escherichia coli [28] = assay: In vitro antibacterial activity against Escherichia coli in test 2; ++ indicates mild activity; summary of the method: as §1

## c1ccc([C@@H]2Nc3ccccc3[C@@H]3OCCC[C@H]23)cc1
Vibrio mimicus [1]
  Activity: Not toxic
Pseudomonas sp. [2]
  Activity: Not toxic
Vibrio fluvialis [3]
  Activity: Not toxic
Escherichia coli [4]
  Activity: Not toxic
Vibrio vulnificus [5]
  Activity: Not toxic
Vibrio alginolyticus [6]
  Activity: Not toxic
Vibrio anguillarum [7]
  Activity: Not toxic
Vibrio parahaemolyticus [8]
  Activity: Not toxic

## c1ccc([C@@H]2Nc3ccccc3[C@@H]3OCCC[C@H]23)cc1.c1ccc([C@H]2Nc3ccccc3[C@@H]3OCCC[C@H]23)cc1
Vibrio fluvialis [9]
  Activity: Not toxic
Pseudomonas sp. [10]
  Activity: No activity
Vibrio parahaemolyticus [11]
  Activity: No activity
Vibrio mimicus [12]
  Activity: No activity
Vibrio alginolyticus [13]
  Activity: Not toxic
Vibrio parahaemolyticus [14]
  Activity: Not toxic
Vibrio anguillarum [15]
  Activity: No activity
Escherichia coli [16]
  Activity: No activity
Vibrio anguillarum [17]
  Activity: Not toxic
Vibrio vulnificus [18]
  Activity: Not toxic
Vibrio mimicus [19]
  Activity: Not toxic
Vibrio fluvialis [20]
  Activity: No activity
Vibrio vulnificus [21]
  Activity: No activity
Vibrio alginolyticus [22]
  Activity: No activity
Pseudomonas sp. [23]
  Activity: Not toxic
Escherichia coli [24]
  Activity: Not toxic

## c1ccc([C@H]2Nc3ccccc3[C@@H]3OCCC[C@H]23)cc1
Vibrio fluvialis [25]
  Activity: Not toxic
Escherichia coli [26]
  Activity: mild activity
Vibrio fluvialis [27]
  Activity: Not toxic
Escherichia coli [28]
  Activity: mild activity
